For data set [1], the system named is HK-2. Put plainly: Cytotoxicity against human HK2 cells assessed as reduction in cell viability after 24 hrs by MTT assay. Format: cell-based. Particulars: hk-2, 24 h. The method, boiled down:
(§1)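 MTT cytotoxicity read-out on HK2 cells. Medium was changed, MTT in PBS added to a final 0.5 mg/mL, and plates incubated 4 h at 37°C. Medium was then removed, formazan dissolved in DMSO, and absorbance read at 492 nm.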
For orientation: Formazan colour is commonly taken as a measure of viable cells.

The subject of data set [2] is HK-2. The experiment in a line: Antiinflammatory activity in human HK2 cells assessed as suppression of cisplatin-induced TNF-alpha mRNA level at 4 uM by SYBR-green based RT-PCR analysis. Format: functional, cell-based. The method, boiled down:
(§2)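 Overnight starvation of HK2 cells in DMEM/F12 with 0.5% FBS, then 6 h compound pretreatment before cisplatin 20 μM. Cells harvested after 24 h. Total RNA extracted with an RNeasy kit, and MCP-1, TNF-α or IL-6 mRNA quantified by real-time PCR. Three to four independent experiments.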

The subject of data set [3] is HK-2. The experiment in a line: Antiinflammatory activity in human HK2 cells assessed as suppression of cisplatin-induced IL-6 mRNA level at 4 uM by SYBR-green based RT-PCR analysis. Type of data set: functional, cell-based. In a few lines:
as §2

Data set [4] relates to HK-2. The experiment in a line: Antiinflammatory activity in human HK2 cells assessed as suppression of cisplatin-induced MCP-1 mRNA level at 4 uM by SYBR-green based RT-PCR analysis. Type of data set: functional, cell-based. The method, boiled down: as §2
The subject of data set [5] is HK-2. The experiment in a line: Antiinflammatory activity in human HK2 cells assessed as suppression of cisplatin-induced TNF-alpha […] level at 4 uM by ELISA. Format: functional, cell-based. The method, boiled down:
(§3)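 HK2 cells starved overnight in DMEM/F12 with 0.5% FBS, pretreated with compound 6 h, then cisplatin 20 μM added. After 24 h, cytokine protein in the culture medium was measured with human TNF-α, IL-6 or MCP-1 ELISA kits per manufacturer's instructions. Three to four independent experiments.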
(In general: In an ELISA, binding on a coated surface is turned into a signal by an enzyme label.)

Data set [6] deals with HK-2. Put plainly: Antiinflammatory activity in human HK2 cells assessed as suppression of cisplatin-induced IL-6 […] level at 4 uM by ELISA. Format: functional, cell-based. The method, boiled down:
as §3

In data set [7] the test system is HK-2. Put plainly: Antiinflammatory activity in human HK2 cells assessed as suppression of cisplatin-induced MCP-1 […] level at 4 uM by ELISA. Type of data set: functional, cell-based. The method, boiled down:
as §3

In data set [8] the target is Transcription factor p65 (Homo sapiens) (UniProt Q04206). The experiment in a line: Inhibition of cisplatin-induced NF-kappaB p65 phosphorylation in human HK2 cells at 4 uM by Western blot analysis. Type of data set: cell-based. In a few lines:
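HK2 cells starved overnight in DMEM/F12 with 0.5% FBS, pretreated 6 h with compound, then given cisplatin 20 μM for 24 h. Lysates made in ice-cold RIPA buffer and protein measured by BCA. Run on 10% SDS-PAGE, transferred to nitrocellulose, primary antibodies 18 h at 4°C, IRDye 800 secondary 1.5 h at room temperature.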
(A western blot detects proteins with antibodies after separation by electrophoresis.)

In data set [9] the test system is HK-2. Put plainly: Protection against cisplatin-induced cell death in human HK2 cells assessed as increase in survival rate at 4 uM preincubated for 6 hrs followed by cisplatin addition measured after 24 hrs by MTT assay relative to control. Type of data set: functional. Particulars: read-out: Survival. In a few lines: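 HK2 cells starved overnight in DMEM/F12 with 0.5% FBS, pretreated with compound for 6 h, then exposed to cisplatin (20 μM) for 24 h. Compounds from 5 mM DMSO stocks. Viability by MTT: 0.5 mg/mL final, 4 h at 37°C, formazan dissolved in DMSO, absorbance at 492 nm. Three to four independent experiments.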

The test system of data set [10] is HK-2. The experiment in a line: Protection against cisplatin-induced cell death in human HK2 cells assessed as increase in survival rate preincubated for 6 hrs followed by cisplatin addition measured after 24 hrs by MTT assay. Format: functional, cell-based.
For data set [11], the system named is HK-2. Put plainly: Cytotoxicity against human HK2 cells assessed as reduction in cell viability at 1 to 256 uM after 24 hrs by MTT assay. Type of data set: cell-based. Conditions: hk-2, 24 h. The method, boiled down:
as §1

Active and inactive are the calls of the source. The calls are words filed in the database; no cut-off is given here.

Our source for the Activity, inhibition and viability values is ChEMBL document CHEMBL4373631, “Design, synthesis and evaluation of PD176252 analogues for ameliorating cisplatin-induced nephrotoxicity” (Medchemcomm, 2019).

Sequence of Transcription factor p65 (Homo sapiens) (Q04206 whole entry): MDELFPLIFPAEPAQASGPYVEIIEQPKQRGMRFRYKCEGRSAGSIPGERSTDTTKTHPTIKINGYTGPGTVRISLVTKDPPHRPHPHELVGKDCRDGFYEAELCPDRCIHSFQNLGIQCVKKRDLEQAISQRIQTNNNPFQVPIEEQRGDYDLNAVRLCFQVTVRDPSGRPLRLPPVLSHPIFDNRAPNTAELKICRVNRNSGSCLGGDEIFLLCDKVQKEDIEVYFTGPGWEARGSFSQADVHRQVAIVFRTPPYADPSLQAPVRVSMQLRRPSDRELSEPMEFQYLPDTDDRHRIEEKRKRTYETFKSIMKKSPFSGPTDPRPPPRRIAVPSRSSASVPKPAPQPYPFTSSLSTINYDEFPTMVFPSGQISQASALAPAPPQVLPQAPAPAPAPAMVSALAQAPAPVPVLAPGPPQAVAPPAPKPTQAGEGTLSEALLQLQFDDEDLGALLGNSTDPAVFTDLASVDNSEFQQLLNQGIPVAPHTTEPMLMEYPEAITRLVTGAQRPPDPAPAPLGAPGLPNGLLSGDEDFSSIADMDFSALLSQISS

On to `COc1ccc(C2(CNC(=O)[C@](C)(Cc3c[nH]c4ccccc34)NC(=O)Nc3ccc([N+](=O)[O-])cc3)CCCCC2)nc1`, for which, in data set [1], the Activity entry is listed as “Toxic”. In addition, the result in [2], in data set [3], in data set [4], in data set [5], in data set [6] and in data set [7] was Active. Also, the inhibition entry in data set [8] is “Active”.

`Cc1ccc(CC(=O)N[C@@H](Cc2ccccc2)C(=O)NCCn2ccnc2)cc1`: the viability at 4 µM in [9] is greater than 40%. Also, the Activity result in data set [10] was “Dose-dependent effect”; in [11], “Non-Toxic”. Further, the result in data set [2], in data set [3], in [4], in [5], in data set [6] and in data set [7] was Active. The inhibition result in data set [8] was “Active”.

Regarding `O=C(Cc1ccc(F)cc1)N[C@@H](Cc1ccc(O)cc1)C(=O)NCCN1CCOCC1`, the viability at 4 µM in [9] was greater than 30%. Further, the Activity result was “Dose-dependent effect” in [10] and “Non-Toxic” in data set [11]. For the same compound, the outcome in data set [2], in data set [3] and in [4] was Active.
